Experimental data as given in ChEMBL document CHEMBL5303300, “EUbOPEN Chemogenomics Library - Multiplex” (2023).
Several values for one entry are separate records, joined by “and”; a condition that tells them apart may be missing. Identical values can stand only once.

What was measured:
HEK-293T = test: Multiplex assay against HEK293T; format: toxicity, cell-based; details: human, number of replicates 2
In short: (§1)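 Four dyes were applied at seeding to live cells: Hoechst33342, BioTracker Green Microtubule Cytoskeleton Dye, MitoTracker Red and Annexin V Alexa Fluor 680. Imaging after compound addition used a CQ1 microscope at 37°C and 5% CO2. CellPathfinder machine-learning gating then sorted cells into Hoechst high-intensity objects or normal cells, normal cells into healthy, pyknosed or fragmented nuclei, and pyknosed cells into mitotic or apoptotic, with tubulin, mitochondrial-mass and membrane-permeability phenotypes given as per cents of healthy-nucleus cells.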

Fibroblast = test: Multiplex assay against human fibroblast; format: toxicity, cell-based; details: number of replicates 2; in short: as §1
[1] = 24 h, 10 µM, compound concentration 10 uM
[2] = 48 h, 1 µM, compound concentration 1 uM
[3] = 48 h, 10 µM, compound concentration 10 uM
[4] = 12 h, 1 µM, compound concentration 1 uM
[5] = 12 h, 10 µM, compound concentration 10 uM
[6] = 24 h, 1 µM, compound concentration 1 uM

Cn1c(Nc2c(Cl)cccc2Cl)nc2ccc3nc[nH]c(=O)c3c21
Population Mitochondria Different-Phenotype (%) (HEK-293T; [1]): 4% and 3%
Population Mitotic Cells (%) (HEK-293T; [1]): 78% and 82%
Population Normal (%) (HEK-293T; [1]): 96%
Population Pyknosed Nuclei (%) (HEK-293T; [1]): 12% and 15%
Population Tubulin-Different-Phenotype (%) (HEK-293T; [1]): 16% and 18%
Total Cell Count (HEK-293T; [1]): 1151 and 1278
Population Apoptotic (%) (HEK-293T; [2]): 36% and 15%
Population Fragmented Nuclei (%) (HEK-293T; [2]): 12% and 15%
Population Healthy Nuclei (%) (HEK-293T; [2]): 81% and 80%
Population Hoechst High Intensity Objects (%) (HEK-293T; [2]): 10% and 8%
Population Membrane Permeable-Phenotype (%) (HEK-293T; [2]): 2% and 3%
Population Mitochondria Different-Phenotype (%) (HEK-293T; [2]): 1% and 0%
Population Mitotic Cells (%) (HEK-293T; [2]): 63% and 84%
Population Normal (%) (HEK-293T; [2]): 89% and 91%
Population Pyknosed Nuclei (%) (HEK-293T; [2]): 5% and 4%
Population Tubulin-Different-Phenotype (%) (HEK-293T; [2]): 4% and 5%
Total Cell Count (HEK-293T; [2]): 1439 and 2070
Population Apoptotic (%) (HEK-293T; [3]): 19% and 27%
Population Fragmented Nuclei (%) (HEK-293T; [3]): 4%
Population Healthy Nuclei (%) (HEK-293T; [3]): 79% and 76%
Population Hoechst High Intensity Objects (%) (HEK-293T; [3]): 3%
Population Membrane Permeable-Phenotype (%) (HEK-293T; [3]): 4%
Population Mitochondria Different-Phenotype (%) (HEK-293T; [3]): 3%
Population Mitotic Cells (%) (HEK-293T; [3]): 80% and 72%
Population Normal (%) (HEK-293T; [3]): 96%
Population Pyknosed Nuclei (%) (HEK-293T; [3]): 16% and 18%
Population Tubulin-Different-Phenotype (%) (HEK-293T; [3]): 16% and 24%
Total Cell Count (HEK-293T; [3]): 1576 and 1527
Population Apoptotic (%) (Fibroblast; [4]): 43% and 47%
Population Fragmented Nuclei (%) (Fibroblast; [4]): 10% and 5%
Population Healthy Nuclei (%) (Fibroblast; [4]): 56% and 67%
Population Hoechst High Intensity Objects (%) (Fibroblast; [4]): 0%
Population Membrane Permeable-Phenotype (%) (Fibroblast; [4]): 10% and 6%
Population Mitochondria Different-Phenotype (%) (Fibroblast; [4]): 1% and 2%
Population Mitotic Cells (%) (Fibroblast; [4]): 56% and 52%
Population Normal (%) (Fibroblast; [4]): 100%
Population Pyknosed Nuclei (%) (Fibroblast; [4]): 32% and 26%
Population Tubulin-Different-Phenotype (%) (Fibroblast; [4]): 11% and 14%
Total Cell Count (Fibroblast; [4]): 169 and 189
Population Apoptotic (%) (Fibroblast; [5]): 40% and 37%
Population Fragmented Nuclei (%) (Fibroblast; [5]): 8% and 17%
Population Healthy Nuclei (%) (Fibroblast; [5]): 62% and 69%
Population Hoechst High Intensity Objects (%) (Fibroblast; [5]): 0%
Population Membrane Permeable-Phenotype (%) (Fibroblast; [5]): 10% and 5%
Population Mitochondria Different-Phenotype (%) (Fibroblast; [5]): 4% and 3%
Population Mitotic Cells (%) (Fibroblast; [5]): 59% and 62%
Population Normal (%) (Fibroblast; [5]): 100%
Population Pyknosed Nuclei (%) (Fibroblast; [5]): 28% and 12%
Population Tubulin-Different-Phenotype (%) (Fibroblast; [5]): 18% and 23%
Total Cell Count (Fibroblast; [5]): 156 and 195
Population Apoptotic (%) (Fibroblast; [6]): 53% and 47%
Population Fragmented Nuclei (%) (Fibroblast; [6]): 8% and 10%
Population Healthy Nuclei (%) (Fibroblast; [6]): 54% and 57%
Population Hoechst High Intensity Objects (%) (Fibroblast; [6]): 0%
Population Membrane Permeable-Phenotype (%) (Fibroblast; [6]): 12% and 11%
Population Mitochondria Different-Phenotype (%) (Fibroblast; [6]): 1% and 3%
Population Mitotic Cells (%) (Fibroblast; [6]): 46% and 52%
Population Normal (%) (Fibroblast; [6]): 100%
Population Pyknosed Nuclei (%) (Fibroblast; [6]): 36% and 32%
Population Tubulin-Different-Phenotype (%) (Fibroblast; [6]): 10% and 18%
Total Cell Count (Fibroblast; [6]): 152 and 202
Population Apoptotic (%) (Fibroblast; [1]): 43% and 41%
Population Fragmented Nuclei (%) (Fibroblast; [1]): 16% and 14%
Population Healthy Nuclei (%) (Fibroblast; [1]): 54% and 72%
Population Hoechst High Intensity Objects (%) (Fibroblast; [1]): 0%
Population Membrane Permeable-Phenotype (%) (Fibroblast; [1]): 9% and 6%
Population Mitochondria Different-Phenotype (%) (Fibroblast; [1]): 3% and 1%
Population Mitotic Cells (%) (Fibroblast; [1]): 56% and 58%
Population Normal (%) (Fibroblast; [1]): 100%
Population Pyknosed Nuclei (%) (Fibroblast; [1]): 28% and 13%
Population Tubulin-Different-Phenotype (%) (Fibroblast; [1]): 19% and 11%
Total Cell Count (Fibroblast; [1]): 152 and 183
Population Apoptotic (%) (Fibroblast; [2]): 59% and 61%
Population Fragmented Nuclei (%) (Fibroblast; [2]): 15% and 14%
Population Healthy Nuclei (%) (Fibroblast; [2]): 55% and 62%
Population Hoechst High Intensity Objects (%) (Fibroblast; [2]): 2% and 0%
Population Membrane Permeable-Phenotype (%) (Fibroblast; [2]): 17% and 10%
Population Mitochondria Different-Phenotype (%) (Fibroblast; [2]): 2%
Population Mitotic Cells (%) (Fibroblast; [2]): 40% and 38%
Population Normal (%) (Fibroblast; [2]): 97% and 100%
Population Pyknosed Nuclei (%) (Fibroblast; [2]): 29% and 23%
Population Tubulin-Different-Phenotype (%) (Fibroblast; [2]): 17% and 13%
Total Cell Count (Fibroblast; [2]): 128 and 187
Population Apoptotic (%) (Fibroblast; [3]): 94% and 87%
Population Fragmented Nuclei (%) (Fibroblast; [3]): 18%
Population Healthy Nuclei (%) (Fibroblast; [3]): 26% and 35%
Population Hoechst High Intensity Objects (%) (Fibroblast; [3]): 0%
Population Mitochondria Different-Phenotype (%) (Fibroblast; [3]): 0%
Population Mitotic Cells (%) (Fibroblast; [3]): 5% and 12%
Population Normal (%) (Fibroblast; [3]): 100%
Population Pyknosed Nuclei (%) (Fibroblast; [3]): 54% and 46%
Population Tubulin-Different-Phenotype (%) (Fibroblast; [3]): 37% and 16%
Total Cell Count (Fibroblast; [3]): 131 and 170
